# Assay results collected from several papers.
# Lines come from different studies, so protocols differ.
# Target: Dual specificity tyrosine-phosphorylation-regulated kinase 1B (DYRK1B, Homo sapiens, UniProt Q9Y463)
SMILES,assay,conditions,quantity,value
Cn1cncc1C1=CN(c2ncnc3[nH]cnc23)CCS1,"enzyme activity, inhibitor, radiometric",50 nM,inhibition,22.7%
COc1cccc(CCNc2nc3cc(C(=O)O)ccc3c3cncnc23)c1,"enzyme activity, inhibitor, radiometric",1 µM,remaining activity,112%
COc1cc2ncnc(Nc3ccc(Oc4ccccc4)cc3C)c2cc1OC,"enzyme activity, inhibitor",1 µM,inhibition,0%
O=C(O)c1ccc2c(c1)nc(Nc1ccccc1)c1ncncc12,"enzyme activity, inhibitor, radiometric",1 µM,remaining activity,62%
CCCS(=O)(=O)Nc1ccc(F)c(C(=O)c2c[nH]c3ncc(-c4ccc(Cl)cc4)cc23)c1F,"enzyme activity, inhibitor",1 µM,inhibition,< 20%
CSc1cccnc1N1CCN(Cc2nc3ccccc3[nH]2)CC1,"cell-free assay, competition with immobilised ligand",1 µM,remaining binding,91%
O=C(O)c1ccc2c(c1)nc(NCc1ccccc1)c1ccncc12,"enzyme activity, inhibitor, radiometric",1 µM,remaining activity,112%
Cc1ccc(NC(=O)c2ccc(C)c(C(F)(F)F)c2)cc1C#Cc1nn(C2CCC(O)CC2)c2ncnc(N)c12 (stereo not drawn),cell-free assay,10 µM,remaining signal,92%
CC/C(=N\NC(=O)NCc1cccc(O)c1)c1ccc(O)c(C)c1O,"enzyme activity, inhibitor",0.1 µM,inhibition,-5.1%
O=C(N1CCS(=O)(=O)CC1)N1C[C@H](c2ccc(OC(F)(F)F)cc2)C[C@H](c2nc(C3CC3)no2)C1,"cell-free assay, competition with immobilised ligand",1 µM,remaining binding,93%
O=C(O)c1ccc2c(c1)nc(NCCc1cccc(F)c1)c1ncncc12,"enzyme activity, inhibitor, radiometric",1 µM,remaining activity,117%
CN(C)C(=O)Cn1cc(-c2nc([C@@](C)(c3ccc(-c4cnc(N)nc4)cc3)C3CC3)no2)cn1,"cell-free assay, competition with immobilised ligand",1 µM,remaining binding,98%
O=C(O)c1ccc2c(c1)nc(Nc1ccc3ccccc3c1)c1ncncc12,"enzyme activity, inhibitor, radiometric",1 µM,remaining activity,41%
O=C(NCCCC1CCCCC1)c1ccc(CNC(=O)c2cnn(-c3ccccc3)c2C(F)(F)F)cc1,"cell-free assay, competition with immobilised ligand",0.1 µM,remaining binding,100%
CS(=O)(=O)Nc1cccc(-c2csc(NC(=O)CSc3nc4nccnc4c(=O)n3CCc3ccccc3)n2)c1,"enzyme activity, inhibitor",10 µM,inhibition,0%
